Apaf-1 act: activators of human Apaf-1 apoptosome; O14727; Apaf-1 apoptosome caspase-3 activation, DEVD-Rh110 fluorescence; stronger effect = lower value; activity change, negative = activation, % at 20 µM; 0.31% of 330,000 active;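 active = activity change at or below -40% at 20 µM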
Target sequence (O14727 whole entry, looked up): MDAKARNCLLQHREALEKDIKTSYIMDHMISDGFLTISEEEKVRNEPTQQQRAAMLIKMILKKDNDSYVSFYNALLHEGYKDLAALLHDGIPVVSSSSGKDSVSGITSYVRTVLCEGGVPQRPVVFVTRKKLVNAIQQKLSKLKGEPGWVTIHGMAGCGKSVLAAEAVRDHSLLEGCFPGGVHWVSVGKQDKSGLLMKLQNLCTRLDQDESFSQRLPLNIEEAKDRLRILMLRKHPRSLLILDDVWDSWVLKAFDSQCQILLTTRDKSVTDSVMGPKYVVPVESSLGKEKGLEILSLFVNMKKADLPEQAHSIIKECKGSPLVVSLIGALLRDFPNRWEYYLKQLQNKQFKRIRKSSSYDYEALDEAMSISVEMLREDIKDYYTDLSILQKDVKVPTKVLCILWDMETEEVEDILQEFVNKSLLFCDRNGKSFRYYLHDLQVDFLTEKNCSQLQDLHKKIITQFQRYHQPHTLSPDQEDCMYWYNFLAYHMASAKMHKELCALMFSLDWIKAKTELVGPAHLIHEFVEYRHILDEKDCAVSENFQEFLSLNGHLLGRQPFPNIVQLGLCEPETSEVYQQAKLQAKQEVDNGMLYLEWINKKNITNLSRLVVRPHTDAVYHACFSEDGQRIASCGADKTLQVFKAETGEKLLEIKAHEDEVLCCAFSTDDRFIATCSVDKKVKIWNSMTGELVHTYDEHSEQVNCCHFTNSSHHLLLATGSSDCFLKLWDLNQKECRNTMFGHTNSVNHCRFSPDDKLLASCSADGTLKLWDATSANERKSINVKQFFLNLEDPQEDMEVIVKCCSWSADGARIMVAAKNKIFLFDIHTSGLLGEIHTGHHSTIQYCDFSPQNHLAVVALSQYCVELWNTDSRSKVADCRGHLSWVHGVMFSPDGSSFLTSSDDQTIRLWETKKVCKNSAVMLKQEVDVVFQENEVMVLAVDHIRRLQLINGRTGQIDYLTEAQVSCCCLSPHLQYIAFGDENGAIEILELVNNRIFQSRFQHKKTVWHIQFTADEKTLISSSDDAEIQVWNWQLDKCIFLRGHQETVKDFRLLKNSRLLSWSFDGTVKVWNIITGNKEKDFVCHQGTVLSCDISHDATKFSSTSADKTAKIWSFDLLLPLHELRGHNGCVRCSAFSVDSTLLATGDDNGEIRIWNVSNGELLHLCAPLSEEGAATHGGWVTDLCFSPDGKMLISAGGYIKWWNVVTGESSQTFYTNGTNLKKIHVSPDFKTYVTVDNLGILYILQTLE
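Material: reconstituted apoptosome of Apaf-1, cytochrome c, caspase-9, procaspase-3; times: 30 min preincubation, 50 min reaction, room temperature; measured by: fluorescence, 540 nm emission, 480 nm excitation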
Rh110 interf act: Rh110 signal interference in Apaf-1 activator counter-screen. shares compounds with Apaf-1 act. AID 504616. 980 tested, under 10 active. Rh110 fluorescence interference, quenched caspase reaction, Ex480/Em540. fluorescence interference (activity change), % at 20 µM, hits read low;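 active = mean activity change at or below -40% when tested at 20 µM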
Apaf-1 act conf: Apaf-1 (human) activation, single-dose confirmed; activity change, negative = activation, % at 20 µM; shares compounds with Apaf-1 act; reconstituted apoptosome caspase-3 activity, DEVD-Rh110 fluorescence; stronger effect = lower value; AID 504617; 5% of 980 active;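 active = mean activity change at or below -40%, meaning activation of 40% or more, at 20 µM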
Apaf1 act interf: counter-screen for Apaf-1 activators: fluorescence interference, dose response | shares compounds with Apaf-1 act | fluorescence interference counterscreen, Apaf-1 activator assay | EC50, µM | 55 tested, under 10 active; call rule not given here
* marks the source's active call; other numbers are inactive results; . = not tested or not shown. The list is a sample of the results.

SMILES | Apaf-1 act | Rh110 interf act | Apaf-1 act conf | others
O=S(=O)(/N=C/N1CCOCC1)c1ccc(Cl)cc1 | 42.5 | . | .
CCN(CC)CCN(C(=O)c1ccc2c(c1)CCCC2)c1nc2cc(OC)c(OC)cc2s1 | 47.5 | . | .
COc1ccc(NC(=S)Nc2cccc3cnccc23)cc1 | 95.4 | . | .
CCSc1ncc(Cl)c(C(=O)Nc2ccc(S(=O)(=O)Nc3ncccn3)cc2)n1 | -75.9* | -0.4 | 5.5
CCC(C)NCCOCCOc1ccc(Br)cc1 (stereo unspecified) | -47.5* | 1.9 | 11.2
COC(=O)C1=C(C)N(CC2CC2)C(=NCc2cccc(C(F)(F)F)c2)N[C@H]1c1ccccc1 | 57.1 | . | .
OC(CN1CCN(c2ccccc2)CC1)c1ccc2c(c1)CCN2 (stereo unspecified) | -459.9* | 17.8 | 13.6
Cc1ccc(OCC(=O)N/N=C\c2c(C)n(C)c3ccccc23)c([N+](=O)[O-])c1 | 42.0 | . | .
COc1ccc(-n2c(C)cc(/C=N/Nc3nnc(C)n3N)c2C)cc1 | 52.6 | . | .
CC(C)=CCC1=C(OCC(=O)O)C(=O)c2ccccc2C1=O | 95.3 | . | .
COc1cc2c(cc1OC)C1=C(C#N)CCC(=O)N1CC2 | 50.0 | . | .
CN(C)c1cccc2c1c(NC(=O)c1ccc(F)cc1)nn2C | 91.9 | . | .
C#CCOCCOCCOCCNc1nc(N2CCN(C(=O)CCCCCCCCCCNC(=O)[C@H](CCCCN)n3cc(C[C@@H](C)CC)nn3)CC2)nc(N2CCN(C(=O)CCCCCCCCCCNC(=O)[C@@H]([C@H](C)O)n3cc(C)nn3)CC2)n1 | 57.5 | . | .
Cc1coc2c1C(=O)C(=O)c1c-2ccc2c1CCCC2(C)C | 76.6 | . | .
O=C1NCN(c2ccccc2)C12CCN(CCCC(c1ccc(F)cc1)c1ccc(F)cc1)CC2 | 54.7 | . | .
CCn1cc(C(=O)OCC(=O)OC2CC(C)CCC2C(C)C)c(=O)c2ccc(C)nc21 (stereo unspecified) | 47.6 | . | .
Cc1cccnc1NC(=O)c1ccc(OCC2CCCO2)cc1 (stereo unspecified) | 54.3 | . | .
Cc1cc(C)cc(OCC(=O)Nc2ccc(N3CCCC3)cc2)c1 | 40.7 | . | .
CN(Cc1ccc(F)cc1)Cc1nc(CCc2ccccc2)no1 | -142.6* | 1.4 | 10.3
Cn1/c(=N/NC(=O)c2ccccc2F)sc2ccccc21 | -71.6* | 5.1 | 1.8
CCOc1ccc(Cc2nnc(SCC(=O)Nc3ccc(C(C)=O)cc3)[nH]c2=O)cc1 | -416.1* | 8.3 | 21.6
CC(=O)Nc1cccc(C(=O)NC(C)c2ccc(-n3ccnc3)cc2)c1 (stereo unspecified) | 40.7 | . | .
CCOc1ccc2nc3cc(NCc4ccc(OC)cc4)ccc3c(N)c2c1 | 96.5 | . | .
COc1cc(OC)cc(C(=O)NCC(=O)OCC(=O)c2ccc3c(c2)-c2ccccc2C3)c1 | -64.9* | -7.5 | 17.7
CN1CCc2c(C#N)c(N3CCCCC3)nc(NCc3ccccc3)c2C1 | 52.0 | . | .
SMILES | Apaf-1 act | Rh110 interf act | Apaf-1 act conf | others
COc1ccc(-c2cc(C(F)(F)F)n3ncc(C(=O)NCC4CCCO4)c3n2)cc1OC (stereo unspecified) | -495.9* | . | .
COc1ccc2ccccc2c1C1CC(=O)N2CN(C)CSC2=C1C#N (stereo unspecified) | 71.2 | . | .
c1cc2c3c(cccc3c1)NC1(CCC3(CC1)Nc1cccc4cccc(c14)N3)N2 | 40.1 | . | .
CCCCNc1cc(NC(C)=O)cc2cc(OC)c(OC)cc12 | 61.8 | . | .
CCOC(=O)C1CCCN(c2cc(NCCCO)c([N+](=O)[O-])c3nonc23)C1 (stereo unspecified) | 40.5 | . | .
O[C@@H](c1cc(C(F)(F)F)nc2c(C(F)(F)F)cccc12)[C@H]1CCCCN1 | 51.9 | . | .
Cc1c(C)n(CC(O)CN2CCN(C)CC2)c2ccccc12 (stereo unspecified) | -66.5* | 8.3 | 17.5
COc1ccc2[nH]c3c(=O)n(/N=C/c4ccc(OC)c(CN5CCCC5)c4)c(C)nc3c2c1 | 43.1 | . | .
CC(C)Cn1c(N)c(C(=O)COC(=O)C2CCCCC2)c(=O)n(C)c1=O | 42.7 | . | .
COc1cc(C2NC(=O)NC(C)=C2C(=O)OCC2CCCO2)cc(OC)c1OC (stereo unspecified) | -358.9* | 9.3 | 11.2
CCN(CC(=O)Nc1ccccc1OC)C(=O)c1ccccc1Sc1ccccc1C#N | 58.3 | . | .
O=C(/C=C\c1ccc2c(c1)OCO2)NC1(C(=O)Nc2ccc3c(c2)OCO3)CCCCC1 | -87.2* | 2.7 | 14.4
NNc1nc2c(Cl)c(Cl)ccc2s1 | -59.0* | 0.0 | 10.2
COC(=O)CCC(=O)OC1(C)C(=O)C2=CN(CC3CC3)C(c3ccc(OC)cc3)=CC2=C(Br)C1=O (stereo unspecified) | 66.3 | . | .
CN(C)CCCN(C(=O)CCc1ccccc1)c1nc2ccc(Cl)cc2s1 | 44.4 | . | .
O/C=c1\ccc2cccc3nc(C(F)(F)F)nc1c23 | 79.1 | . | .
O=C(N/N=C/c1[nH]c2ccccc2c1Cl)c1cccc(Br)c1 | -71.9* | 11.6 | 11.4
COc1ccc(CCN2CCC(Nc3nc4ccccc4n3Cc3ccc(F)cc3)CC2)cc1 | 55.5 | . | .
Cc1ccc(O)c([C@H](CCN(C(C)C)C(C)C)c2ccccc2)c1 | 0.8 | . | .
CCC(C)(C)C1CCc2c(sc(N)c2C(N)=O)C1 (stereo unspecified) | -47.9* | 3.6 | 20.4
CCOC(=O)c1ccc(NC(=O)c2nn(C)cc2Br)cc1 | -148.1* | 4.5 | 16.2
Cc1ccc(NC(=O)C(C)N2C(=O)C3C4CC(C(Br)C4Br)C3C2=O)cc1 (stereo unspecified) | -419.1* | 0.0 | 4.1
CCCCNc1c(-c2ccc(OC)c(Sc3ccc(OC)cc3)c2)nc2cnccn12 | 43.1 | . | .
c1cc2c3c(cccc3c1)NC1(CCCCCC1)N2 | 49.0 | . | .
COCC(=O)O[C@]1(CCN(C)CCCc2nc3ccccc3[nH]2)CCc2cc(F)ccc2[C@@H]1C(C)C | 54.3 | . | .
SMILES | Apaf-1 act | Rh110 interf act | Apaf-1 act conf | others
CC1=NN(c2ccc(Cl)cc2)C(=O)C1C(c1ccccc1O)c1c(C)[nH]n(-c2ccc(Cl)cc2)c1=O (stereo unspecified) | 97.2 | . | .
CCc1cccc2c(C#N)cn(CCOc3ccccc3OC)c12 | -104.0* | 2.9 | 16.9
O=S(=O)(NCC(c1ccccc1)N1CCNCC1)c1ccc(Cl)cc1 (stereo unspecified) | 42.8 | . | .
CCO/C=C1/C(=O)N(C)C(=O)c2cc(OC)ccc21 | 47.0 | . | .
COc1cccc(OCC(O)CN2CCN(c3ccccc3)CC2)c1 (stereo unspecified) | 4.7 | . | .
O=C(N/N=C/c1ccc(-c2ccccc2[N+](=O)[O-])o1)[C@H]1C[C@@H]1c1ccccc1 | 67.8 | . | .
COc1ccc(CN(C)C(C)C(=O)Nc2ccc(S(=O)(=O)N3CCCC3)cc2)c(OC)c1OC (stereo unspecified) | -83.3* | . | .
N#Cc1c(NC(=O)c2ccc(Br)o2)n(-c2ccccc2)c2nc3ccccc3nc12 | 96.4 | . | .
Cc1cccc(NC(=O)NCc2ccc3c(c2)cc(C)n3C)c1 | 54.0 | . | .

Screens: PubChem, Sanford-Burnham Center for Chemical Genomics
